# Screening results as filed in PubChem BioAssay.
# 5HT1a ag – activates the human 5-HT1a serotonin receptor; P08908; CHO 5-HT1a Ga15 NFAT-bla reporter, FRET ratio; 0% basal, 100% maximal reference agonist; activation, % at 10 µM; 65,000 compounds, 0.56% hits; AID 567;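 active means activation above the screen-wide mean activation plus 3 SD, cut at about 19% in these data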;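 further: 0% = DMSO wells and 100% = 5-CT at EC100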
# 5-HT1A blocker – blocks the human serotonin 5-HT1a receptor; P08908; CHO 5-HT1a Ga15 NFAT-bla reporter, antagonist mode; inhibition, % at 10 µM; 62,000 compounds, 0.68% hits; AID 612;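 active means inhibition above the mean of all tested compounds plus 3 SD, cut at about 43% in these data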;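 further: receptor stimulated by 5-CT agonist at 100 nM near EC80; beta-lactamase reporter measured by ratiometric fluorescence of a cleavable substrate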
# S1P3 agonist – agonists of human S1P3 receptor | Q99500 | S1P3 NFAT-BLA reporter cells, agonism, FRET ratio; relative to 1 µM S1P, basal subtracted | activation, % at 4.5 µM | 60,000 compounds, 0.1% hits | AID 373;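 active means activation above the screen-wide mean plus 3 SD, cut at about 4.5% in these data, passing the limit was not always enough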
#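 Assay system: stable CHO line with human S1P3, Gα16, NFAT-BLA reporter; Detection: FRET β-lactamase substrate fluorescence, excitation 405 nm, 460/535 nm emission ratio, background-subtracted; Read-out: percent activation versus median 1 µM S1P response, basal-subtracted, per plate; Incubation: cells plated overnight, compound 4 h 37 °C, substrate 2 h RT.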
# S1P1 ag-PAM – agonists and agonism potentiators of human S1P1 receptor. 56,000 compounds, 0.57% hits. S1P1 CRE-bla cells, forskolin, beta-lactamase FRET, potentiator mode; S1P1 agonist co-added at EC20, 2 nM; 100% = saturating reference agonist, 0% = basal. P21453. activation, % at 9.5 µM. AID 449;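 active means activation above a cutoff set at the mean activation of all tested compounds plus 3 SD, cut at about 54% in these data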;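 further: forskolin at 4 µM as EC80 and the EC20 agonist is SEW2871; 100% = SEW2871 at its EC100 plus forskolin at EC80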
# HTR1E agonist – agonists of human 5-HT1E serotonin receptor; CHO 5-HT1E Ga15 NFAT-bla reporter, FRET; 0% DMSO wells, 100% control agonist wells; activation, % at 6 µM; 65,000 compounds, 0.69% hits; AID 574;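 active means activation above a set limit, the screen-wide mean activation plus 3 SD, cut at about 8.5% in these data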;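 further: 100% = positive control agonist at 1 µM giving full maximal response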
# Target sequence (P28566 whole entry, looked up): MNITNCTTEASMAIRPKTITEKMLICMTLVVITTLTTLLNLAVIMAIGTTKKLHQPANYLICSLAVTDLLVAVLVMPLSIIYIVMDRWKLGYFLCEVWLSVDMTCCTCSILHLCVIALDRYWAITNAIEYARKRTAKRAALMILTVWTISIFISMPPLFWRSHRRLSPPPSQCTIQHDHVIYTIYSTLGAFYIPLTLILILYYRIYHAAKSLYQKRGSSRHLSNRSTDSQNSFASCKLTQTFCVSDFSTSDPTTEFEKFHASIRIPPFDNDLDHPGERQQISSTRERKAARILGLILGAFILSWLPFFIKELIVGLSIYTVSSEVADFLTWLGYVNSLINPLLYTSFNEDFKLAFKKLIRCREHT
# HTR1E antagonist – 5-HT1E (human) receptor antagonism; 65,000 compounds, 0.99% hits; inhibition, % at 6 µM; CHO 5-HT1E Ga15 NFAT-bla reporter, FRET, antagonist; P28566;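 active means inhibition above a set limit, the mean inhibition across every tested compound plus 3 SD, cut at about 29% in these data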;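 further: signal is the 460 over 535 nm emission ratio of beta-lactamase substrate; 0% = agonist plus DMSO wells and 100% = wells without agonist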
# An asterisk follows results filed as active; / = no result shown. Most compounds without a hit are left out; they make up all but 3% or so of the library.
SMILES,5HT1a ag,5-HT1A blocker,S1P3 agonist,S1P1 ag-PAM,HTR1E agonist,HTR1E antagonist
Cc1nn(Cc2ccccc2)c(C)c1NC(=O)CSc1nc2sc3c(c2c(=O)n1C)CCC3,0.6,-4.3,-0.4,-5.2,1.3,-7.4
CS(=O)(=O)c1nc(-c2ccco2)cc(C(F)(F)F)n1,-5.3,103.1*,/,/,-1.3,99.5*
COc1cc(C)c(N)cc1C(C)C,0.6,-4.6,0.1,-8.8,23.4*,-4.9
c1ccc(CCNc2c3c(nc4ncnn24)CCC3)cc1,1.0,2.7,-1.7,18.5,-0.2,3.3
COc1ccc(-c2cn3c(C)c(C(=O)N4CCN(c5ccc(OC)cc5)CC4)sc3n2)cc1,-0.4,-10.4,-0.8,0.4,0.5,0.8
COC(=O)C1=C(Cn2cnc3ccccc32)NC(=O)NC1c1cc(C)ccc1C (configuration not stated),22.1*,-5.4,-1.2,/,-1.3,1.7
CN(C)CCNC(=O)c1c(O)c2c([nH]c1=O)CCCC2,-1.7,-9.4,-1.5,-3.9,11.3*,-5.6
COc1ccc(-c2nnc3ccc(SCC(=O)N4CCN(c5ccccc5)CC4)nn23)cc1OC,1.7,-25.9,2.1,-2.2,0.0,5.6
Cc1c(-c2ccccc2)nc(N)c(C#N)c1-c1ccco1,17.2,-1.9,0.3,-80.7,0.3,30.8*
CCOC(=O)C1C(=O)NC(N2CCCCC2)=NC1c1ccco1 (configuration not stated),0.3,-16.5,-0.7,5.7,0.5,-7.1
Cc1ccc(C2CC(=O)NC(SCc3ccccc3)=C2C#N)o1 (configuration not stated),34.6*,1.7,-0.9,6.7,0.2,2.4
CCOc1ccc(NC(=O)COC(=O)c2cccnc2)cc1,-2.3,-1.5,-1.7,-6.8,4.1,-5.9
O=C1N2c3ccccc3CCc3cccc(c32)C1(O)C(F)(F)F (configuration not stated),6.8,-20.6,0.0,-3.7,-0.7,29.0*
Cc1ccc2[nH]c3c(NCc4ccco4)ncnc3c2c1,0.4,20.7,-1.8,65.0*,0.7,14.0
Cn1cc(/C=N/n2cnc3scc(-c4ccc(Cl)cc4)c3c2=O)c2ccccc21,-4.9,71.1*,-2.2,-16.6,-0.6,82.6*
CCOC(=O)N1CCN(C(=O)C2CCCN(S(=O)(=O)c3cccnc3)C2)CC1 (configuration not stated),-4.1,-0.8,-0.6,-5.1,0.0,-10.3
C=CCOc1cccc(C2C(C(=O)c3ccc(C)o3)=C(O)C(=O)N2c2nccs2)c1 (configuration not stated),0.4,12.9,/,/,-0.3,6.2
Nc1nsc2ccccc12,-5.8,73.3*,-2.1,39.0,-1.6,25.0
OC1(c2cccc(C(F)(F)F)c2)CCN(c2ncnc3c2[nH]c2ccc(F)cc23)CC1,0.2,14.7,-1.9,99.8*,-0.1,34.9*
Cc1cccc(-c2nc(CS(=O)CC(=O)NC3CCCC3)c(C)o2)c1 (configuration not stated),36.8*,-3.4,-0.9,13.0,-0.1,13.2
CC1CCN(S(=O)(=O)c2ccc(Cl)cc2)CC1,1.0,-1.0,-1.8,-6.3,-1.2,8.5
N#CC(C(=O)NC1CCCCC1)c1nc2ccccc2nc1N1CCCCC1 (configuration not stated),-2.1,-15.8,-0.9,0.6,-0.6,-1.9
COC(=O)c1cc(Br)c(=O)n(CCN2CCCCC2)c1,2.0,17.3,-1.3,4.8,0.6,4.2
O=C(NCC(c1cccnc1)N1CCN(c2ccc(F)cc2)CC1)c1cccc(Cl)c1 (configuration not stated),0.7,12.7,-1.5,-7.0,0.2,2.3
CC(=O)c1c(C)oc(C)c1CSCc1ccc(C(=O)O)o1,1.4,-0.5,-0.2,/,-0.1,-1.4
SMILES,5HT1a ag,5-HT1A blocker,S1P3 agonist,S1P1 ag-PAM,HTR1E agonist,HTR1E antagonist
Cc1onc(-c2ccccc2)c1C(=O)Nc1cc(C(F)(F)F)ccc1N1CCOCC1,-4.1,26.3,-1.1,6.3,-0.1,40.5*
O=c1oc2c(CN3CCCCCC3)c(O)ccc2cc1-c1nc2ccccc2[nH]1,-1.1,15.0,-0.3,25.8,1.0,30.5*
O=S(=O)(c1ccccc1)N1CCN(Cc2cccc(Cl)c2)CC1,-2.2,-15.1,-0.1,-13.9,-0.2,-3.9
Cc1cc(C(=O)CSc2nc(N)cc(N)n2)c(C)n1CCc1ccc(F)cc1,2.6,-10.3,0.0,30.8,-0.1,3.9
CC1(c2ccc3c(c2)OCO3)NC(=O)N(CC(=O)Nc2ccc(N3CCOCC3)cc2)C1=O (configuration not stated),2.0,-0.2,1.4,-3.0,0.4,0.8
CC(=O)N(C)c1ccc(NS(=O)(=O)Cc2ccccc2)cc1,68.9*,-6.8,-1.1,6.0,-0.5,1.4
COc1ccccc1-c1nnc2sc(C3CCCCC3)nn12,0.3,/,-1.9,-19.8,0.7,0.8
COc1ccc(NC(C)=O)c2nc(C)c(C)nc12,-0.3,4.9,-1.1,-5.5,-0.1,30.2*
O=C(C1CCC1)N1CCc2cc(S(=O)(=O)Nc3ccc4c(c3)OCCO4)ccc21,-4.3,8.8,-0.7,114.8*,0.0,9.3
C=CCn1c(=O)/c(=C/c2cc(OC)c(OC)c(OC)c2)s/c1=C(/C#N)c1nc2ccccc2n1C,2.4,-10.8,/,/,-0.2,20.4
CC(=O)N1CCCc2cc(S(=O)(=O)NC(C(=O)NC(C)c3ccccc3)C(C)C)ccc21 (configuration not stated),-3.5,-13.2,-1.5,4.2,0.6,0.6
COc1ccccc1-n1c(CNC(=O)COc2ccccc2)n[nH]c1=S,-0.8,1.6,/,/,-1.5,4.5
CCOC(=O)CS(=O)(=O)c1nc(-c2ccccc2)cc(C(F)(F)F)n1,-6.6,104.8*,-0.7,1.8,4.6,107.8*
O=c1[nH]c2ccccc2n1CCCSc1cnc2ccccc2n1,1.1,18.0,-0.4,44.8,2.0,9.9
COc1ccc(-c2nn3c(-c4cccc(C)c4)nnc3s2)cc1OC,3.4,-18.6,-0.2,-67.5,2.5,18.0
CCCN(CCC)C(=O)c1c(C)[nH]c(C(=O)OCC)c1C,0.5,-6.9,-0.9,-3.0,0.8,-9.4
Cc1ccc(S(=O)(=O)N(C)CCCC(=O)Nc2ccccn2)cc1,0.0,-6.5,-0.5,-10.4,0.0,0.0
CCOC(=O)c1[nH]c(C)c(C(=O)OCCN2C(=O)c3ccccc3C2=O)c1C,1.7,9.7,-0.9,5.7,-1.7,37.4*
CCOc1ccc(-c2noc(-c3cccnc3)n2)cc1OC,-2.8,-9.1,-0.9,114.0*,0.9,3.4
COc1ccc(CN2CCN(c3ncccn3)CC2)c(OC)c1,4.1,0.0,-1.1,-19.1,1.8,-3.8
CCN1CCN(C(=O)CN(c2ccccc2C)S(C)(=O)=O)CC1,-1.5,-6.8,-0.3,10.5,-1.5,12.3
